From article PMC9883262 (Molecular Metabolism, 2023)

System: MMP-9 secreted by MCF-7 cells
Experiment: Gelatin zymography MMP-9 secretion, MCF-7
Format: cell-based
Conditions: 80 nM PMA, serum-free medium, MCF-7, vs basal (MMP-9 not detectable)
How it was run: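 Cells attached overnight, then treated 24 or 48 h with test compound or DMSO vehicle in serum-free medium. Conditioned medium was acetone-precipitated (4 volumes, −20 °C, 2 h), and pellets were taken up in non-reducing SDS buffer. Samples were run on a 7.5% gel with 1 mg/mL gelatin, washed in Triton X-100/CaCl2/ZnCl2, incubated overnight at 37 °C, and Coomassie-stained. Mean ± SD of three independent experiments.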

CCCCCCCCCCCCCC(=O)O[C@@H]1[C@@H](C)[C@@]2(O)[C@@H](C=C(CO)C[C@]3(O)C(=O)C(C)=C[C@@H]23)[C@@H]2C(C)(C)[C@]12OC(C)=O [PMA, phorbol 12-myristate 13-acetate]
secreted MMP-9 level, PMA stimulation: drastically increased
